CSN inh = blocks human CSN-mediated cullin deneddylation; 360,000 compounds, 0.38% hits; inhibition, % at 12.5 µM; Purified CSN, SCF-Nedd8-OG deneddylation, fluorescence polarization; Q92905;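 active means pattern-corrected inhibition above about 35%, with an unprinted fluorescence ratio check between 0.5 and 1.5, limit read from the data, passing the limit was not always enough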;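 further: 0% = enzyme with substrate and 100% = substrate without enzyme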
Target sequence (Q92905 whole entry, looked up, one chain of several): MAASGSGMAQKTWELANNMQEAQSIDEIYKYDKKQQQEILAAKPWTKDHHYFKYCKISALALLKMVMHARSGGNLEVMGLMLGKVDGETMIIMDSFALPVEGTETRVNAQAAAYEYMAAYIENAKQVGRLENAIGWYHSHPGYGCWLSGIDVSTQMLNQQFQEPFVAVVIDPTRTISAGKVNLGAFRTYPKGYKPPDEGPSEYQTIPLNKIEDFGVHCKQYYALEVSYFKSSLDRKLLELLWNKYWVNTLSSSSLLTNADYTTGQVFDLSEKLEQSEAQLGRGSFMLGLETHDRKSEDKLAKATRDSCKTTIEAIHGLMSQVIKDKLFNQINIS
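Detection – fluorescence polarization · System – HEK293T-derived human Csn5 enzyme · Controls – substrate-only high control, full reaction low control · Timing – 90 min, room temperature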
TPT1 inh = C. albicans TPT1 enzyme inhibition | recombinant caTPT1, FP RNA substrate dephosphorylation | inhibition, % at 5 µM | AID 1962 | 300,000 compounds, 0.81% hits;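 active means inhibition above the mean of all tested compounds plus 3 SD, set per screening campaign, cut at about 24% in these data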;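 further: plate controls were DMSO alone for no effect and ferristatin control at 100 nM for full effect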
Rpn11 inh = inhibitors of human proteasome Rpn11; human 26S proteasome, Ub4-pepOG fluorescence polarization; 20S core pre-blocked with epoxomicin; calls only at 20 µM; 360,000 compounds, 0.59% hits; AID 588493;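 active means inhibition at 20 µM, scaled to each plate's controls, above about 33%, limit read from the data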
HNF4A DNA FP = change in binding of human HNF4 alpha to DNA; P41235; HNF4a-FITC DNA binding, fluorescence polarization, 1 h; activity change, % at 10 µM; 360,000 compounds, 0.3% hits; in the data active means activity change above about 30%, passing the limit was not always enough
CRFBP-R2 block = blocks CRF-induced signaling of the CRF-BP/CRF-R2 complex; HEK293 CRF-R2/CRF-BP, CRF-induced calcium fluorescence; inhibition, % at 11.8 µM; 350,000 compounds, 0.59% hits; AID 588475;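 active means inhibition of the ligand-induced calcium signal above about 50% at the single tested concentration, limit read from the data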
CRFR2-BP ag = CRF-BP/CRF-R2 complex agonism; AID 588473; activation, % at 13.2 µM; 350,000 compounds, 0.46% hits; HEK293 CRF-R2/CRF-BP, calcium dye fluorescence (FLIPR); percent of saturating CRF peptide response;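 active means activation of at least 50%, plus an integration ratio under a set limit after plate pattern correction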;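 further: plate controls were neutral control wells without compound for no effect and CRF at EC100 for full effect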
Starred values were filed as active, the others as inactive; i = inactive; . = not tested or not shown; + = active, no number. An excerpt weighted towards active compounds, which were near 2.3% of everything screened.

SMILES	CSN inh	TPT1 inh	Rpn11 inh	HNF4A DNA FP	CRFBP-R2 block	CRFR2-BP ag
O=C(NCc1n[nH]c(=S)n1-c1ccccc1)c1ccc(S(=O)(=O)N2CCOCC2)cc1	-2	-3	i	4	8	-3
COc1cccc2c1C(=O)c1c(O)c3c(c(O)c1C2=O)C[C@@](O)(C(C)=O)C[C@@H]3O[C@H]1C[C@H](N)[C@H](O)[C@H](C)O1	-74	.	i	-89	-92	83*
CCOC(=O)c1c(/N=C/c2ccc(OC)cc2O)sc2c1CCN(C)C2	5	-4	i	7	-4	3
CC(C)NC(=S)NC(=O)c1ccc(-c2ccccc2)cc1	-5	-2	i	-1	-172	72*
COc1cc(-c2n[nH]c(=S)n2/N=C/c2cccn2C)cc(OC)c1OC	4	0	i	0	-18	104*
Cc1cccc(C)c1NC(=O)C1(C)CSCC(=O)N1Cc1ccco1 (stereo not given)	94*	.	.	40*	.	.
Nc1c(C(=O)N2CCCCCC2)oc2ccccc12	-4	-2	i	2	112*	0
Cc1ccccc1OCC(=O)NS(=O)(=O)c1ccc(Cl)cc1	-3	1	i	-3	5	-10
CCOC(=O)c1cc(C#N)c(SCC(=O)c2cc(C#N)c(SC)nc2C)[nH]c1=O	10	-16	i	1	-3	6
C[n+]1c(-c2ccccc2)cc2c(=Cc3ccccc3)c3ccccc3n21	1	.	i	3	-54	11
Cc1ccc(OC(=O)N(C)C[C@@H]2OCc3cn(nn3)CCCC(=O)N([C@H](C)CO)C[C@H]2C)cc1	5	.	i	1	1	0
COCCn1c(SCc2nnc(-c3ccccc3)o2)nc2sc3c(c2c1=O)CCC3	-5	.	i	-1	55*	1
Cc1nn(-c2cc(C(F)(F)F)ccc2Cl)c2nc(C(Cl)(Cl)Cl)[nH]c(=O)c12	4	-5	i	2	52*	0
COCCSc1ccccc1C(=O)Nc1nnc(C)s1	-2	-1	i	4	-14	0
COc1ccc(S(=O)(=O)NCc2cccnc2)cc1OC	-2	-8	i	46*	2	-1
CN1CCCN(Cc2cccc3ccccc23)CC1	0	0	i	0	-11	2
CCCSc1cc(NCCOC(=O)CCC)c([N+](=O)[O-])c2nonc12	-1	1	i	-4	34	-3
CC(C)(C)OC(=O)N1CCC(c2cc(=O)n3[nH]cc(C(=O)NC4CCCC4)c3n2)CC1	-1	-1	i	3	51*	0
Cc1cc(Oc2ccc(N)cn2)cc(C)c1Cl	8	10	i	3	-1	0
COc1ccc(-c2csc3nc(C(C)C)oc(=O)c23)cc1OC	-6	-1	i	-4	-9	0
Cc1ccc(-n2c(C)cc(/C=C3\SC(=O)NC3=O)c2C)cc1	-3	2	i	5	-62	-14
CCOc1ccc(OCc2ccc(C(=O)N3CCCCC3)o2)cc1	-3	-4	i	36*	8	1
CC(=O)N1CCOc2ccc(S(=O)(=O)N3CCC(C(=O)NCc4ccc(C)cc4)CC3)cc21	5	1	i	-8	53*	2
CCS(=O)(=O)Nc1ccc(-c2nc3cccnc3s2)cc1	2	4	i	4	-15	89*
Cc1cc(C)c(Nc2cc(S(=O)(=O)O)c(N)c3c2C(=O)c2ccccc2C3=O)c(C)c1	16	-1	i	-43	53*	13
SMILES	CSN inh	TPT1 inh	Rpn11 inh	HNF4A DNA FP	CRFBP-R2 block	CRFR2-BP ag
O=C(CN1C(=O)NC2(CCCCC2)C1=O)Nc1ccc(Cl)cc1	-1	.	i	1	4	0
O=C(c1ccc(S(=O)(=O)Nc2ccccc2)cc1)N1CCCC(C(F)(F)F)C1 (stereo not given)	2	-2	i	2	-65	73*
Cc1ccc(S(=O)(=O)N2CCOCC2)cc1C(=O)OCC(=O)NC1CC1	60*	.	i	1	1	2
O=C(CCn1c(=S)[nH]c2ccccc2c1=O)Nc1cccc(Cl)c1	0	-2	i	-2	2	-1
Cc1ccc(-c2ccc(=O)n(Cc3cc(C)ccc3C)n2)cc1	-1	.	i	-3	123*	5
CC(C)c1nc2sc3c(SCC(=O)NCc4ccco4)ncnc3c2c2c1CCC2	46*	8	i	-23	-8	1
Nc1ccc(C(=O)N/N=C/c2cccc(Oc3ccccc3)c2)cc1	3	.	i	-2	0	0
O=C(O)c1cc([N+](=O)[O-])ccc1N1CCCCC1	-17	1	i	0	-3	-3
CC(C)Sc1snnc1-c1ccccc1	-6	-8	i	-1	54*	-1
CC1=C(C(=O)NCc2ccccn2)C2(CCC(C)CC2)OC1=O (stereo not given)	-3	0	i	3	66*	1
OC(CN1CCCCC1)Cn1c2ccccc2c2ccccc21 (stereo not given)	-1	1	i	-2	-9	0
CNC(=O)CN(C1CCCCC1)S(=O)(=O)c1ccc(F)cc1	-1	-2	i	-1	56*	-6
O=C(c1cc2ccccc2oc1=O)N(Cc1cccs1)Cc1cccs1	-1	3	i	-3	11	1

High-throughput results as filed in PubChem.
